Measured values: ChEMBL document CHEMBL1143582, “Discovery of the alpha7 nicotinic acetylcholine receptor agonists. (R)-3'-(5-Chlorothiophen-2-yl)spiro-1-azabicyclo[2.2.2]octane-3,5'-[1',3']oxazolidin-2'-one as a novel, potent, selective, and orally bioavailable ligand” (J Med Chem, 2005)

Experiments:
[1] = target: T1, Neuronal acetylcholine receptor subunit alpha-7 (Rattus norvegicus, UniProt Q05941); experiment: (§1) Inhibition of [125I]alpha-bungarotoxin binding to rat nicotinic acetylcholine receptor alpha7
[2] = target: T1, Neuronal acetylcholine receptor subunit alpha-7; experiment: as §1; remark: listed apart in the source
Procedure, shortened: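 Membranes from Wistar rat hippocampus made by sucrose homogenisation and differential centrifugation, then resuspended in 118 mM NaCl, 4.8 mM KCl, 2.5 mM CaCl2, 1.2 mM MgCl2, 20 mM Na-HEPES pH 7.5. Incubated with [125I]-α-bungarotoxin plus compounds, 37 °C, 3 h. Bound label collected by filtration. Nonspecific binding defined with 100 µM (−)-nicotine.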

[3] = Maximum plasma concentration after peroral dosing of 10.0 mg/kg in rats (N=4); type: ADME, organism-based; set-up: dose 10 mg/kg, route oral; conditions: rat, po
Procedure, shortened: (§2)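 Rats (N=4) given a single oral dose; plasma sampled over 24 h. AUC0-24h estimated from the plasma concentration-time curve and Cmax taken as the peak plasma level. Reported as mean ± SD.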

[4] = Brain permeability is determined by ratio of concentration of compound in brain to that of in plasma (CB/CP) 2 hrs after oral dosing of 10.0 mg/kg (N=3); type: ADME, organism-based; set-up: dose 10 mg/kg, route oral; conditions: rat, read-out: Permeability
Procedure, shortened: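 Rats (N=3) given a single 10 mg/kg oral dose. Brain and plasma concentrations measured 2 h after dosing, and the brain/plasma ratio (CB/CP) calculated. Reported as mean ± SD.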

[5] = target: Neuronal acetylcholine receptor; alpha4/beta2 (Rattus norvegicus, UniProt P09483+P12390); experiment: Inhibition of [3H]cytisine binding to nicotinic acetylcholine receptor alpha4-beta2 from rat cerebral cortex; type: tissue-based
Procedure, shortened: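 Wistar rat cerebral cortex membranes in 120 mM NaCl, 2.5 mM KCl, 1 mM CaCl2, 1 mM MgCl2, 50 mM Tris-HCl pH 7.4. Incubated with [3H]cytisine plus compounds, 4 °C, 75 min. Filtered and counted by liquid scintillation. Nonspecific binding defined with 100 µM (−)-nicotine.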

[6] = Oral bioavailability of compound after peroral dosing of 10.0 mg/kg in rats (N=4); type: ADME, organism-based; conditions: rat, in vivo, read-out: BA
[7] = Area under plasma concentration time curve 24 hours after peroral dosing of 1.0 mg/kg (AUC) in rats (N=4); type: ADME, organism-based; set-up: dose 1 mg/kg, route oral; conditions: rat, po; procedure, shortened: as §2
[8] = Maximum plasma concentration after peroral dosing of 1.0 mg/kg in rats (N=4); type: ADME, organism-based; set-up: dose 1 mg/kg, route oral; conditions: rat, po; procedure, shortened: as §2
[9] = Oral bioavailability of compound after peroral dosing of 1.0 mg/kg in rats (N=4); type: ADME, organism-based; conditions: rat, in vivo, read-out: BA
[10] = Area under plasma concentration time curve 24 hours after peroral dosing of 10.0 mg/kg (AUC) in rats (N=4); type: ADME, organism-based; set-up: dose 10 mg/kg, route oral; conditions: rat, po; procedure, shortened: as §2
[11] = Inhibition of [125I]alpha-bungarotoxin binding to nicotinic acetylcholine receptor […]-delta-gamma from BC3H1 cells; type: cell-based, Mus musculus; conditions: bc3h-1
Procedure, shortened: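 BC3H1 muscle cells grown in DMEM with 4 mM L-glutamine and 20% FBS. Membranes from confluent cells washed in HEPES-buffered saline, pH 7.5. Incubated with [125I]-α-bungarotoxin plus compounds, 37 °C, 3 h, then filtered. Nonspecific binding defined with […].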

[12] = Brain permeability is determined by ratio of concentration of compound in brain to that of in plasma (CB/CP) 1 hr after subcutaneous dosing of 1.0 mg/kg (N=3); type: ADME, organism-based; set-up: dose 1 mg/kg, route subcutaneous; conditions: rat, sc, read-out: Permeability
Procedure, shortened: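 Rats (N=3) given a single 1 mg/kg sc dose. Brain and plasma concentrations measured 1 h later, and the brain/plasma ratio (CB/CP) calculated. Reported as mean ± SD.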

[13] = Half-life of plasma concentration after intravenous dosing of 1 mg/kg in rats (N=4); conditions: rat

T1 sequence (Q05941 whole entry): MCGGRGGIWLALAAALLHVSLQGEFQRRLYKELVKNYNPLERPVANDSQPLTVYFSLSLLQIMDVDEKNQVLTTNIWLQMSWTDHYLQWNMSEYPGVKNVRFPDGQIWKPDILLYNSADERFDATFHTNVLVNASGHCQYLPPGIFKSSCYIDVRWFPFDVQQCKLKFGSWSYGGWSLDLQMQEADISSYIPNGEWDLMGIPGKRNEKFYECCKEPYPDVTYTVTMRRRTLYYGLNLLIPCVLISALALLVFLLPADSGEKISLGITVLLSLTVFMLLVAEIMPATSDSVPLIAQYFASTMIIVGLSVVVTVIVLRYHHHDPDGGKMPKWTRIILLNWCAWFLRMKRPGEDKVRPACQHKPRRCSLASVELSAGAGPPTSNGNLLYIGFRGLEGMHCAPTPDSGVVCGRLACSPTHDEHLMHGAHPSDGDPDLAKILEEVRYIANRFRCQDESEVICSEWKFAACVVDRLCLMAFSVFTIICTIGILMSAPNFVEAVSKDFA
Neuronal acetylcholine receptor; alpha4/beta2, sequence (P09483 whole entry): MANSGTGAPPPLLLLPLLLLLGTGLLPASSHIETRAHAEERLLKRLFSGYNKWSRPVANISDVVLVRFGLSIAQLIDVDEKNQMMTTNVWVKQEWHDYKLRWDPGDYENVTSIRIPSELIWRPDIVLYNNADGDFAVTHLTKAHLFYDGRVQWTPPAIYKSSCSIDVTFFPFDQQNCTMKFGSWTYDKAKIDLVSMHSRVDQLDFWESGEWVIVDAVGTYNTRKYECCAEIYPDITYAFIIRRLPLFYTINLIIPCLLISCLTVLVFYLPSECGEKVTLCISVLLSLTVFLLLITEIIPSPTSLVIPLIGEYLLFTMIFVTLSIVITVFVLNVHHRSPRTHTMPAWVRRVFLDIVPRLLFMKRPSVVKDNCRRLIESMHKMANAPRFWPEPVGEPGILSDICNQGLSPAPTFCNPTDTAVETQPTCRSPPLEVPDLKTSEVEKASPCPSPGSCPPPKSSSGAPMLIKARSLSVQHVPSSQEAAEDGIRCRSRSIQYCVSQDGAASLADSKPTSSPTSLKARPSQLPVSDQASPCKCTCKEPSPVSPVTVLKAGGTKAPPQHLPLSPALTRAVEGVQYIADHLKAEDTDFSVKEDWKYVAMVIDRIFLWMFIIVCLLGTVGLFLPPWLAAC
Neuronal acetylcholine receptor; alpha4/beta2, sequence (P12390 whole entry): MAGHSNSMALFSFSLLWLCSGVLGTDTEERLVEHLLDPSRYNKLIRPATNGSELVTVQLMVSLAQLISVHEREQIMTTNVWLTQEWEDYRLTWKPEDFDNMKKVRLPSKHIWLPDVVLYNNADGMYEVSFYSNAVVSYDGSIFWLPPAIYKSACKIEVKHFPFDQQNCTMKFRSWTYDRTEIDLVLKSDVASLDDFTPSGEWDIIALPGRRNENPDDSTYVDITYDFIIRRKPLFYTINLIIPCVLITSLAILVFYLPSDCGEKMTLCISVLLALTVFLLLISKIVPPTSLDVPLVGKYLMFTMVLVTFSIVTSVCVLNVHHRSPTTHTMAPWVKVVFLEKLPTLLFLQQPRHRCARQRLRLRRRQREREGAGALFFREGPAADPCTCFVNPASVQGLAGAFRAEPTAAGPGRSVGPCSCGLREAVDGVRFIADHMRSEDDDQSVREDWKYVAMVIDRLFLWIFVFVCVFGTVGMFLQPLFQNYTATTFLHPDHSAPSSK

Compound | Ki [1] | IC50 [2] | further results
c1ccc2sc(CO[C@@H]3CN4CCC3CC4)cc2c1 | 13 nM |  | 
O=C1O[C@]2(CN3CCC2CC3)CN1c1nc2ccccc2s1 | 430 nM |  | 
O=C1O[C@]2(CN3CCC2CC3)CN1c1nc2ccccc2o1 |  | > 1000 nM | 
N#Cc1ccc(N2C[C@@]3(CN4CCC3CC4)OC2=O)s1 | 85 nM |  | 
O=C1O[C@]2(CN3CCC2CC3)CN1c1cc2ccccc2o1 | 370 nM |  | 
O=C1OC2(CN3CCC2CC3)CN1c1ccccc1 (stereo unspecified) |  | > 1000 nM | 
CC(C)c1ccc(N2C[C@@]3(CN4CCC3CC4)OC2=O)s1 | 65 nM |  | 
O=C1O[C@]2(CN3CCC2CC3)CN1c1ccsc1 |  | > 1000 nM | 
O=C1O[C@]2(CN3CCC2CC3)CN1c1ccc(Br)s1 | 4 nM |  | 
Cc1cc(N2C[C@@]3(CN4CCC3CC4)OC2=O)sc1C |  | > 1000 nM | 
Cc1ccc(N2C[C@@]3(CN4CCC3CC4)OC2=O)s1 | 12 nM |  | 
CC(O)c1ccc(N2C[C@@]3(CN4CCC3CC4)OC2=O)s1 (stereo partly specified) | 145 nM |  | 
O=C1O[C@]2(CN3CCC2CC3)CN1c1cc2ccccc2s1 | 75 nM |  | 
Cc1csc(N2C[C@@]3(CN4CCC3CC4)OC2=O)c1 |  | > 1000 nM | 
O=C1O[C@@]2(CN3CCC2CC3)CN1c1cc2ccccc2s1 |  | > 1000 nM | 
O=C1O[C@]2(CN3CCC2CC3)CN1c1ccc2ccccc2c1 | 31 nM |  | 
O=C1O[C@]2(CN3CCC2CC3)CN1c1ccc(Cl)s1 | 9 nM |  | Cmax [3]: 997 ng/mL; Kp at 2 h [4]: 59; Ki [5]: 1800 nM; bioavailability [6]: 108%; AUC at 24 h [7]: 224 ng·h/mL; Cmax [8]: 56 ng/mL; bioavailability [9]: 52%; AUC at 24 h [10]: 4640 ng·h/mL; IC50 [11]: > 10000 nM
O=C1NC[C@@]2(CN3CCC2CC3)O1 |  |  | Cmax [3]: 1580 ng/mL; Kp at 1 h [12]: 0.76; bioavailability [6]: 103%; AUC at 24 h [10]: 5390 ng·h/mL; IC50 [11]: > 10000 nM
O=C1O[C@]2(CN3CCC2CC3)CN1c1ccccn1 |  | > 1000 nM | 
O=C1O[C@@]2(CN3CCC2CC3)CN1c1ccc2ccccc2c1 | 205 nM |  | 
O=C1O[C@]2(CN3CCC2CC3)CN1c1cccs1 | 80 nM |  | 
CCc1ccc(N2C[C@@]3(CN4CCC3CC4)OC2=O)s1 | 21 nM |  | 
CC(=O)c1ccc(N2C[C@@]3(CN4CCC3CC4)OC2=O)s1 | 190 nM |  | 
Cc1ccsc1N1C[C@@]2(CN3CCC2CC3)OC1=O |  | > 1000 nM | 
O=C(CC1CN2CCC1CC2)c1cc2ccccc2s1 (single isomer, unassigned; (+)) | 65 nM |  | 
COc1ccc(/C=C2\CCCN=C2c2cccnc2)c(OC)c1 [GTS-21] | 220 nM |  | Cmax [3]: 138 ng/mL; Kp at 2 h [4]: < 0.3; Ki [5]: 84 nM; bioavailability [6]: 14%; AUC at 24 h [10]: 453 ng·h/mL; IC50 [11]: > 10000 nM; half-life [13]: 28.2 min
